Each structure is given as a SMILES string.

The IC50 is the midpoint of a concentration-inhibition curve.

For experiment [1], the target named is T1, Tyrosine-protein phosphatase non-receptor type 1 (Homo sapiens) (UniProt P18031).
T1 sequence (whole entry): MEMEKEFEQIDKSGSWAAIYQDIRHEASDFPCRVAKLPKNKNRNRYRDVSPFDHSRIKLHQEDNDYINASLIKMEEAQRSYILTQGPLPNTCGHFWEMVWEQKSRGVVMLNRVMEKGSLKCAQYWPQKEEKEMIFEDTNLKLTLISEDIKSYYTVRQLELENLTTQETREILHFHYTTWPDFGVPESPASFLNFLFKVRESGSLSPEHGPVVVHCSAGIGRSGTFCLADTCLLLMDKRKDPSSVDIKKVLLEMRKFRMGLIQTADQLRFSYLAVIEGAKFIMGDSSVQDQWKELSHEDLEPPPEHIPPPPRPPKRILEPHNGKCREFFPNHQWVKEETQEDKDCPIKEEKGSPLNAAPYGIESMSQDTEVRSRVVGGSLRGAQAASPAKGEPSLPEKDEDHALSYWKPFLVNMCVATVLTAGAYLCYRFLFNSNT
As to the kind of experiment: In vitro inhibitory activity against recombinant human Protein Tyrosine Phosphatase 1b at a concentration of 1 uM. In short, it runs like this:
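Recombinant human PTP1B was preincubated 10 min at 37 °C with compound at 1 µM, then given 50 µM tri-phosphorylated insulin receptor dodecapeptide for 30 min at 37 °C. Liberated phosphate was measured by malachite green-molybdate absorbance at 650 nm, in quadruplicate. Values are inhibition expressed as percent of phosphatase control.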

Experiment [2] concerns the target Dual specificity protein phosphatase 3 (Homo sapiens, UniProt P51452). In words: in vitro inhibitory activity against Dual specificity protein phosphatase 3.
Experiment [3] in a line: in vitro inhibitory activity against He-PTP.
In experiment [4] the target is Receptor-type tyrosine-protein phosphatase F (Homo sapiens, UniProt P10586). In words: in vitro inhibitory activity against LAR.
The test system of experiment [5] is Mus musculus. As to the kind of experiment: percentage decrease in plasma glucose in the ob/ob mouse model at 100 mg/kg/day administered per orally. The format is functional. As to conditions: route oral. The essentials: (§1)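 Genetically obese C57 B1/6J ob/ob diabetic mice, four to six per group, dosed orally once daily for 4 days. Plasma glucose is expressed as percent change relative to the vehicle-treated group, with p < 0.05 versus vehicle. Changes that are not significant are generally less than -15%. Ciglitazone served as the reference standard.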

Experiment [6] is described as follows: in vitro inhibitory activity against PTP-a.
In experiment [7] the test system is Mus musculus. As to the kind of experiment: percentage decrease in plasma glucose in the ob/ob mouse model at 25 mg/kg/day administered per orally. The format is functional. As to conditions: route oral. The essentials:
as §1

Experiment [8] concerns the target T2, Tyrosine-protein phosphatase non-receptor type 1 (Homo sapiens, UniProt P18031).
T2 sequence (P18031 whole entry): T1 sequence (whole entry)
In words: in vitro inhibitory activity against recombinant human Protein Tyrosine Phosphatase 1b. The essentials:
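Recombinant human PTP1B, diluted in pH 7.4 Tris-HCl/EDTA/β-mercaptoethanol buffer, preincubated 10 min at 37 °C with compound in HEPES pH 7.4. Substrate was the insulin receptor 1142-1153 dodecapeptide phosphorylated at Y1146/1150/1151, 50 µM final. Reaction ran 30 min at 37 °C. Released phosphate was read by malachite green-ammonium molybdate at 650 nm, in quadruplicate. IC50 came from four-parameter logistic regression.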

Experiment [9] has as its target T1, Tyrosine-protein phosphatase non-receptor type 1 (Homo sapiens). As to conditions: 0.25 uM.
For experiment [10], the system named is Mus musculus. As to the kind of experiment: percentage decrease in plasma glucose in the ob/ob mouse model at 25 mg/Kg/day administered per orally. The format is functional. The essentials:
as §1

The target in experiment [11] is T2, Tyrosine-protein phosphatase non-receptor type 1. As to the kind of experiment: In vitro inhibitory activity against human recombinant protein tyrosine phosphatase 1b (PTP1B). In short, it runs like this: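 Recombinant human PTP1B, diluted in pH 7.4 Tris-HCl/EDTA/β-mercaptoethanol buffer, preincubated 10 min at 37 °C with compound in HEPES pH 7.4. Reaction ran 30 min at 37 °C. Released phosphate was read by malachite green-ammonium molybdate at 650 nm, in quadruplicate. IC50 came from four-parameter logistic regression.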

Experiment [12] concerns Mus musculus. As to the kind of experiment: Percentage decrease in plasma glucose in the ob/ob mouse model at 100 mg/kg/day administered per orally. The format is functional. As to conditions: route oral. The essentials:
as §1

For experiment [13], the target named is T1, Tyrosine-protein phosphatase non-receptor type 1 (Homo sapiens). The settings on record: 0.1 uM.

Dual specificity protein phosphatase 3, sequence (P51452 whole entry): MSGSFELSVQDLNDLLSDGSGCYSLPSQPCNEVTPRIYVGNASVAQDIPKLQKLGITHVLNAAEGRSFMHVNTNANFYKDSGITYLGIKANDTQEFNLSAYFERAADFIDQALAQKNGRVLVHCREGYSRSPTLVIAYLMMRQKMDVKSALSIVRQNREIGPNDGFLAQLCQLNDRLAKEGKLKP
Receptor-type tyrosine-protein phosphatase F, sequence (P10586 whole entry): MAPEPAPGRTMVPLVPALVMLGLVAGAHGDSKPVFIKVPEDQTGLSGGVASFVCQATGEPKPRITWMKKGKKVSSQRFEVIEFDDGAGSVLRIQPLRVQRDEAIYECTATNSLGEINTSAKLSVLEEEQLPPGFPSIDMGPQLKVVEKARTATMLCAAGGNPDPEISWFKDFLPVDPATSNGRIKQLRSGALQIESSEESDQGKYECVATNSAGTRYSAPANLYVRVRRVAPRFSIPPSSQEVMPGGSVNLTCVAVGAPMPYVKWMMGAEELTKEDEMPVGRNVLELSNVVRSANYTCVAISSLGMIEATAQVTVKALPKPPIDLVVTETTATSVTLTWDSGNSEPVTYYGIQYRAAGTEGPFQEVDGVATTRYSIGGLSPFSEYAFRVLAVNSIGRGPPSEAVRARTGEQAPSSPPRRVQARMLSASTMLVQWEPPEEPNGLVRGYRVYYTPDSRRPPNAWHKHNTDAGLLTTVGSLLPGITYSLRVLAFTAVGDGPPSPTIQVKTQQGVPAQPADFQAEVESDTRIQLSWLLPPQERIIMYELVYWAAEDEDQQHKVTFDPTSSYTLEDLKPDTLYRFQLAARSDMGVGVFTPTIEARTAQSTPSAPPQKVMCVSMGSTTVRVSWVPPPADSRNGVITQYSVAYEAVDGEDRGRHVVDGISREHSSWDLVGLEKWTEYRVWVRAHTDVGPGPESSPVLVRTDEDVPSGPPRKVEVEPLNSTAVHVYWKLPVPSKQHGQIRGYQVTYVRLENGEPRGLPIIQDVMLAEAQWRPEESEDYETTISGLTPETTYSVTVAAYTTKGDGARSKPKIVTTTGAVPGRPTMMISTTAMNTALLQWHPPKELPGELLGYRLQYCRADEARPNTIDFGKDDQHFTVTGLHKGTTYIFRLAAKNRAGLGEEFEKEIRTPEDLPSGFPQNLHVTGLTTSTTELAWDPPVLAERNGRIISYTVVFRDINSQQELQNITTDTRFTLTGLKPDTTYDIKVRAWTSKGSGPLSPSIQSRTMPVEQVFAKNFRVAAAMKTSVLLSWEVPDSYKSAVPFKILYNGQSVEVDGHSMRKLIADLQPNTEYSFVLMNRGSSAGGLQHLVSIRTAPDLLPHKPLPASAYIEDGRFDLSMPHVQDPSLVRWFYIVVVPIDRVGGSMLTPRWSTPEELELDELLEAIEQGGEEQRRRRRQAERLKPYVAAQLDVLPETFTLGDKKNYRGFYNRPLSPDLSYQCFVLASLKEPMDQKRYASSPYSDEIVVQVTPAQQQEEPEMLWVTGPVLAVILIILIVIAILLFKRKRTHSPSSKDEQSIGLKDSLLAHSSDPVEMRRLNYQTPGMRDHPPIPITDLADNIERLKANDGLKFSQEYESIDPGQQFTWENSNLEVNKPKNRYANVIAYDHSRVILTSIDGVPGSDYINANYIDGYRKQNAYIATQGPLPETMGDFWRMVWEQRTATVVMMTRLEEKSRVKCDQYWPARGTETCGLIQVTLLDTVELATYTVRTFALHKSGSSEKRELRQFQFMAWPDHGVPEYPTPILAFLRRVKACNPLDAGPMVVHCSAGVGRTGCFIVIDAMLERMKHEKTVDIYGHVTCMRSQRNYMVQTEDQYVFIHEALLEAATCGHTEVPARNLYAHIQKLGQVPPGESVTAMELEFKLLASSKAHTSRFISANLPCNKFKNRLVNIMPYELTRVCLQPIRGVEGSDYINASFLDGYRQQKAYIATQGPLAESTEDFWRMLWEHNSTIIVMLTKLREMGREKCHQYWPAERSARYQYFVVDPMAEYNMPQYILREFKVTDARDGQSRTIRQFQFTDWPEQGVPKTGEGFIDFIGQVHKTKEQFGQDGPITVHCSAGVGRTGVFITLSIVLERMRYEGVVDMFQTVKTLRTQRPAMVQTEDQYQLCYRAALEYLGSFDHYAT

For `Oc1c(Br)cc(-c2ccc(-c3c(Cc4ccccc4)oc4ccccc34)cc2)cc1Br`, in [1], the Average inhibition is -43.
In the case of `O=C(O)[C@H](Cc1ccccc1)Oc1ccc(-c2ccc(-c3c(Cc4ccccc4)oc4ccccc34)cc2)cc1`, the IC50 is 15900 nM in [2], 7100 nM in experiment [3], 3250 nM in [4] and 33700 nM in experiment [6]. The results for the Decrease in the experiment with Mus musculus [5] and in the experiment on Mus musculus [7] were 40% and 27%, respectively.
As for `O=C(O)/C=C\C(=O)Nc1cc(-c2ccc(-c3c(Cc4ccccc4)oc4ccccc34)cc2)ccc1O`, the IC50 in [8] stood at 460 nM.
In turn, `O=C(O)[C@H](Cc1ccccc1)Oc1ccc(-c2ccc(-c3c(Cc4ccc(F)cc4)oc4ccccc34)cc2)cc1` came in with an Average inhibition in experiment [9] of -38.
Regarding `O=C(O)[C@@H](Cc1ccccc1)Oc1ccc(-c2ccc(-c3c(C(O)c4ccccc4)oc4ccccc34)cc2)cc1` (stereo partly drawn), the figures for the Decrease with Mus musculus [5] and in the experiment on Mus musculus [10] were -1% and 21%, respectively. In addition, the IC50 in experiment [11] came to 110 nM.
In the case of `Cc1oc(-c2ccc(C(F)(F)F)cc2)nc1-c1ccc(-c2ccc(OCC(=O)O)cc2)cc1`, the Decrease in the experiment with Mus musculus [12] was determined as 40%. Moreover, the IC50 in experiment [11] was determined as 800 nM.
In experiment [13], `CCCc1cc(-c2ccc(-c3c(Cc4ccccc4)oc4ccccc34)cc2)ccc1O[C@@H](Cc1ccccc1)C(=O)O` had an Average inhibition of -59.
Take `O=C(O)CCC(=O)Nc1cc(-c2ccc(-c3c(Cc4ccccc4)oc4ccccc34)cc2)ccc1O`: the IC50 in experiment [8] turned out to be 920 nM.
For the compound `Oc1ccc(-c2ccc(-c3c(Cc4ccccc4)oc4ccccc34)cc2)cc1Br`, in [1], the Average inhibition was -59.
Same read-out and setting: to `O=C(O)[C@@H](Cc1ccccc1)Oc1ccc(-c2ccc(-c3nc4cccnc4n3Cc3ccccc3)cc2)cc1` belongs -19.

The values above are taken from ChEMBL document CHEMBL1132993, “Novel benzofuran and benzothiophene biphenyls as inhibitors of protein tyrosine phosphatase 1B with antihyperglycemic properties” (J Med Chem, 2000).
